Assay [1] relates to L1210. The assay is described as follows: Concentration that inhibits the proliferation of L1210 cells by 50%. It counts as functional, cell-based. The conditions noted are these: Mus musculus. In a few lines: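 L1210 murine leukemia cells were incubated with drug at various concentrations for 60 min at 37 °C. Colonies were stained with tetrazolium and counted; cloning efficiency is 8-10%. IC50 is the drug concentration in the agar giving 50% fewer colonies.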

In assay [2] the test system is L1210. In words: Non-protein associated single strand breaks, measured after cell lysis in the absence of proteinase K treatment at 10 uM concentration of the compound. It counts as functional, Mus musculus. The essentials:
(§1)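 L1210 cells were exposed to compound for 1 h and DNA strand breaks were measured by alkaline elution, expressed as rad equivalents. Protein-associated breaks were read after cell lysis plus proteinase K treatment. Non-protein-associated breaks were read after lysis without proteinase K.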

For assay [3], the system named is L1210. The assay is described as follows: Protein associated single strand breaks, measured after cell lysis and proteinase K treatment at 10 uM concentration of the compound. It counts as functional, Mus musculus. The essentials:
as §1

The test system of assay [4] is DNA topoisomerase 1 (Bos taurus). In words: Concentration that produces 50% DNA cleavage mediated by DNA topoisomerase I; neg= negative is no enzyme mediated DNA cleavage at the highest conc tested at 50 uM.
Assay [5] deals with L1210. In words: Non-protein associated single strand breaks, measured after cell lysis in the absence of proteinase K treatment at 35 uM concentration of the compound. It counts as functional, Mus musculus. In a few lines: as §1
In assay [6] the test system is L1210. The assay is described as follows: Protein associated single strand breaks, measured after cell lysis and proteinase K treatment at 35 uM concentration of the compound. It counts as functional, Mus musculus. In a few lines:
as §1

The subject of assay [7] is L1210. In words: Non-protein associated single strand breaks, measured after cell lysis in the absence of proteinase K treatment at 3.5 uM concentration of the compound. It counts as functional, Mus musculus. In a few lines:
as §1

In assay [8] the test system is DNA topoisomerase 1 (Bos taurus). The assay is described as follows: Concentration that produces 50% DNA cleavage mediated by topoisomerase I; neg= negative is no enzyme mediated DNA cleavage at the highest conc tested at 50 uM.
Assay [9] has the same test system. In words: Concentration that produces 50% DNA cleavage mediated by DNA topoisomerase I.
Assay [10] has as its system L1210. The assay is described as follows: Non-protein associated single strand breaks, measured after cell lysis in the absence of proteinase K treatment at 2 uM concentration of the compound. It counts as functional, Mus musculus. The essentials:
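L1210 cells exposed to drug for 1 h, then alkaline elution. Cells lysed without proteinase K treatment to score single-strand breaks not bound to protein. Expressed as rad equivalents.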

Assay [11] has as its system L1210. In words: Protein associated single strand breaks, measured after cell lysis and proteinase K treatment at 2 uM concentration of the compound. It counts as functional, Mus musculus. In a few lines: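 L1210 cells exposed to drug for 1 h, then alkaline elution. Lysis followed by proteinase K treatment to score protein-associated single-strand breaks. Expressed as rad equivalents.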

Assay [12] deals with L1210. In words: Non-protein associated single strand breaks, measured after cell lysis in the absence of proteinase K treatment at 20 uM concentration of the compound. It counts as functional, Mus musculus. In a few lines: as §1
Assay [13] concerns L1210. The assay is described as follows: Protein associated single strand breaks, measured after cell lysis and proteinase K treatment at 20 uM concentration of the compound. It counts as functional, Mus musculus. In a few lines: as §1

SMILES strings stand for the structures. Bounds are passed on as bounds.

`CC[C@]1(O)c2cc3n(c(=O)c2COC1O)Cc1cc2ccccc2nc1-3` (some centres not stated): the IC50 in the assay with L1210 [1] was determined as 2700 nM. Besides, the Radiation equivalent in the assay on L1210 [2] and with L1210 [3] was less than 100 in each case. In [4], the CC50 entry is “Negative”.

For `O=c1c2cocc2c(O)c2n1Cc1cc3ccccc3nc1-2`, the Radiation equivalent in the assay on L1210 [5] is 1000; in the assay on L1210 [6], less than 100; in the assay with L1210 [7], 175. Further, in the assay on L1210 [1], the IC50 came to 92 nM. Also, the CC50 entry in assay [4] was “Negative”.

Take `CC[C@@]1(O)C(=O)SCc2c1cc1n(c2=O)Cc2cc3ccccc3nc2-1`: the CC50 result in [8] is “Negative”. Also, the IC50 in the assay on L1210 [1] amounted to 2900 nM.

Take `CCC1(O)OCc2c1cc1n(c2=O)Cc2cc3ccccc3nc2-1` (configuration not stated): the CC50 result in [8] was “Negative”. For the same compound, in the assay with L1210 [1], the IC50 is more than 5900 nM.

`CC[C@@](O)(C(=O)NC(C)C)c1cc2n(c(=O)c1CO)Cc1cc3ccccc3nc1-2`: in [9], the CC50 is 5000 nM.

`CC[C@@]1(O)C(=O)OCc2c1cc1n(c2=O)Cc2cc3ccccc3nc2-1` [CAMPTOTHECIN]: the IC50 with L1210 [1] was 14 nM. Also, the Radiation equivalent in the assay on L1210 [10] was 240; with L1210 [11], 342.

In the assay with L1210 [1], `CC[C@H]1C(=O)OCc2c1cc1n(c2=O)Cc2cc3ccccc3nc2-1` displayed a half-maximal inhibitory concentration (IC50) of 590 nM. In assay [4], the CC50 result was “Negative”.

Compound `O=C1OCc2c1cc1n(c2=O)Cc2cc3ccccc3nc2-1` registered an IC50 in the assay on L1210 [1] of more than 5900 nM. In addition, the CC50 result in assay [4] was “Negative”.

Take `C=C1CC(CC)(c2cc3n(c(=O)c2C)Cc2cc4ccccc4nc2-3)OC1=O` (configuration not stated): in [8], the CC50 entry was “Negative”. Besides, the IC50 in the assay on L1210 [1] was found to be 94 nM. For the same compound, the Radiation equivalent in the assay with L1210 [10] is listed as less than 100; in the assay with L1210 [12], 1360; in the assay with L1210 [13] it was less than 100; in the assay on L1210 [11] it was less than 100.

`CCC1OC(=O)c2c1cc1n(c2=O)Cc2cc3ccccc3nc2-1` (configuration not stated) yielded a 50% inhibitory concentration (IC50) in the assay with L1210 [1] of more than 5900 nM. Further, in [4], the CC50 entry was “Negative”.

As to `CC[C@@](O)(C(=O)O)c1cc2n(c(=O)c1CO)Cc1cc3ccccc3nc1-2`, in the assay with L1210 [1], the IC50 came to 14 nM. The CC50 in [9] was determined as 900 nM.

In the assay with L1210 [1], `CC[C@@]1(O)C(=O)NCc2c1cc1n(c2=O)Cc2cc3ccccc3nc2-1` showed an IC50 of more than 2000 nM. The Radiation equivalent in the assay with L1210 [2] and in the assay with L1210 [3] was less than 100 in each case. Besides, the CC50 entry in assay [4] was “Negative”.

In turn, `CC[C@@]1(OC(C)=O)C(=O)OCc2c1cc1n(c2=O)Cc2cc3ccccc3nc2-1` showed an IC50 in the assay with L1210 [1] of 390 nM. Also, the CC50 entry in assay [4] is “Negative”.

The IC50 is the point on the concentration scale where inhibition reaches its midpoint.

Values taken from ChEMBL document CHEMBL1124433 (J Med Chem, 1989).
